Data taken from ChEMBL document CHEMBL1138502, “Discovery and biological evaluation of novel cyanoguanidine P2X(7) antagonists with analgesic activity in a rat model of neuropathic pain” (J Med Chem, 2009).

How the values were obtained:
[1] = target: T1, P2X purinoceptor 7 (Homo sapiens, UniProt Q99572); experiment: Antagonist activity at human cloned P2X7 receptor expressed in HEK293 cells assessed as inhibition of calcium flux by FLIPR assay; assay type: functional, cell-based
T1 sequence (Q99572 whole entry): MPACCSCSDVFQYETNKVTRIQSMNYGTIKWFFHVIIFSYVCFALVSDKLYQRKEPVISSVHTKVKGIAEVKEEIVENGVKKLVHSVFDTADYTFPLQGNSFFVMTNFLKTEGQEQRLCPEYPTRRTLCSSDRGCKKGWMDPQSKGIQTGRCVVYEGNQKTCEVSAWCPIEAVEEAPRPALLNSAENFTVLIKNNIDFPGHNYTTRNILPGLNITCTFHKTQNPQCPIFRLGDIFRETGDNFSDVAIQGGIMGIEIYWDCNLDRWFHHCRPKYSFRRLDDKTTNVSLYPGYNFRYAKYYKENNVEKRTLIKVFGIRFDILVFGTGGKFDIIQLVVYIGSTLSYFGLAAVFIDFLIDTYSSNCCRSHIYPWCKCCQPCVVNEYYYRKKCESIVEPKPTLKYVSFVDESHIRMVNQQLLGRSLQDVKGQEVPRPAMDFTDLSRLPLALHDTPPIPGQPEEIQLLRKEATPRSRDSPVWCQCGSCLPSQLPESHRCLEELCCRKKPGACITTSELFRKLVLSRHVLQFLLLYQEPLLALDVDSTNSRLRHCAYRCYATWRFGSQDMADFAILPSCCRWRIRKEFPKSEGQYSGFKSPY
Summary of the method: (§1)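 Calcium influx read on a fluorometric imaging plate reader with Fluo-4 as the calcium-sensing dye. The P2X7 agonist was benzoylbenzoic ATP (BzATP). pIC50 values are the mean of two experiments unless otherwise indicated; some values are the mean of more than two experiments, with standard deviation shown.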

[2] = target: T2, P2X purinoceptor 7 (Rattus norvegicus, UniProt Q64663); experiment: Antagonist activity at rat cloned P2X7 receptor expressed in HEK293 cells assessed as inhibition of calcium flux by FLIPR assay; assay type: functional, cell-based; summary of the method: as §1
T2 sequence (Q64663 whole entry): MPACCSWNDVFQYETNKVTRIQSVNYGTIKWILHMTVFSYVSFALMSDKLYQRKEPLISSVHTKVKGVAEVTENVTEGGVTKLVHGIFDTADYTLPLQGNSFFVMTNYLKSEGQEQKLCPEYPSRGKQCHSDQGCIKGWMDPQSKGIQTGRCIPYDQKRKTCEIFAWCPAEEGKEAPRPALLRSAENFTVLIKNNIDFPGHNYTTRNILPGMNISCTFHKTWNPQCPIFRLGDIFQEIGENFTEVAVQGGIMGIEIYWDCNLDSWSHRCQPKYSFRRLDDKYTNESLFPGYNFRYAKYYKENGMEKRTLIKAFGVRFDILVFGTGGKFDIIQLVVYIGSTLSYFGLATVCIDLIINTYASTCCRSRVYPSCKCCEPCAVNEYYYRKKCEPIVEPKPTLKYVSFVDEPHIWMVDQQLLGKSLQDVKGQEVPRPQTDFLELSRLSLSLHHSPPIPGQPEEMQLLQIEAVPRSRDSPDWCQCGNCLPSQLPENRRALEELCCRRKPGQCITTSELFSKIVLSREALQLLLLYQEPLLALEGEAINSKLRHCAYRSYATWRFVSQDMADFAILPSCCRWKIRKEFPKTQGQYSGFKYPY

[3] = Bioavailability in rat at 10 umol/kg, ip; assay type: ADME, organism-based; settings: in vivo

| SMILES | IC50 [1] [nM] | IC50 [2] [nM] | bioavailability [3] [%] |
| --- | --- | --- | --- |
| COc1ccc(CC(=O)NC(N=C(NC#N)Nc2ccc(F)cc2)C(C)(C)C)cc1OC (centres undefined) | 316 | 20 | – |
| Cc1ccccc1N/C(=N\C#N)NC(NC(=O)Cc1ccccc1)C(C)(C)C (centres undefined) | 31600 | 316 | – |
| CCCCCC(=O)NC(N=C(NC#N)Nc1ccccc1C)C(C)(C)C (centres undefined) | 794 | 31.6 | – |
| COc1ccc(CC(=O)NC(N=C(NC#N)NCc2ccccc2Cl)C(C)(C)C)cc1OC (centres undefined) | 631 | 200 | – |
| COc1ccc(CC(=O)NC(N/C(=N/C#N)Nc2cccc3cccnc23)C(C)(C)C)cc1OC (centres undefined) | 1580 | 158 | – |
| COc1ccc(CC(=O)NC(N=C(NC#N)Nc2ccc(C)cc2)C(C)(C)C)cc1OC (centres undefined) | 2000 | 20 | – |
| COc1ccc(CC(=O)NC(N=C(NC#N)Nc2cccc(C)c2)C(C)(C)C)cc1OC (centres undefined) | 1000 | 39.8 | – |
| COc1cc(OC)cc(C(=O)NC(N=C(NC#N)Nc2ccccc2C)C(C)(C)C)c1 (centres undefined) | 2510 | 794 | – |
| COc1cc(CC(=O)NC(N/C(=N/C#N)Nc2ccccc2C)C(C)(C)C)cc(OC)c1 (centres undefined) | 251 | 63.1 | – |
| COc1ccc(CC(=O)NC(N=C(NC#N)Nc2ccc(F)c(F)c2)C(C)(C)C)cc1OC (centres undefined) | 794 | 50.1 | – |
| COc1ccc(C(=O)NC(N=C(NC#N)Nc2ccccc2C)C(C)(C)C)cc1OC (centres undefined) | 5010 | 631 | – |
| COc1ccc(CC(=O)NC(N/C(=N/C#N)Nc2ccc(F)cc2F)C(C)(C)C)cc1OC (centres undefined) | 251 | 10 | – |

Other lines, results leading:

| IC50 [1] [nM] | IC50 [2] [nM] | bioavailability [3] [%] | SMILES |
| --- | --- | --- | --- |
| 200 | 31.6 | – | COc1ccc(CC(=O)NC(N/C(=N/C#N)Nc2c(F)cccc2F)C(C)(C)C)cc1OC (centres undefined) |
| 79.4 | 20 | – | COc1ccc(CC(=O)NC(N=C(NC#N)Nc2cc(Cl)ccc2F)C(C)(C)C)cc1OC (centres undefined) |
| 79.4 | 31.6 | – | COc1ccc(CCCC(=O)NC(NC(=NC#N)Nc2ccccc2C)C(C)(C)C)cc1 (centres undefined) |
| 251 | 158 | – | COc1ccc(CC(=O)NC(N/C(=N/C#N)Nc2cccnc2C)C(C)(C)C)cc1OC (centres undefined) |
| 63.1 | 7.94 | – | COc1ccc(CC(=O)NC(NC(=NC#N)Nc2ccccc2Cl)C(C)(C)C)cc1OC (centres undefined) |
| 100 | 39.8 | – | COc1ccc(CC(=O)NC(NC(=NC#N)Nc2cccnc2OC)C(C)(C)C)cc1OC (centres undefined) |
| 31.6 | 31.6 | – | CC(C)(C)C(NC(=O)Cc1cccc2ccccc12)NC(=NC#N)Nc1cccc2ncccc12 (centres undefined) |
| 200 | 1000 | – | COc1cc(OC)cc(C(=O)NC(N/C(=N/C#N)Nc2cccnc2C)C(C)(Cl)Cl)c1 (centres undefined) |
| 100 | 20 | – | COc1ccc(CC(=O)NC(N/C(=N/C#N)Nc2cc(F)ccc2F)C(C)(C)C)cc1OC (centres undefined) |
| 31.6 | 7.94 | – | COc1ccc(CC(=O)NC(NC(=NC#N)Nc2cccnc2OC)C(C)(Cl)Cl)cc1OC (centres undefined) |
| 31.6 | 12.6 | – | COc1ccc(N/C(=N\C#N)NC(NC(=O)Cc2ccc(OC)c(OC)c2)C(C)(C)C)c(OC)n1 (centres undefined) |
| 10 | 7.94 | – | CSc1ccc(CC(=O)NC(N=C(NC#N)Nc2cccc3ncccc23)C(C)(C)C)cc1 (centres undefined) |
| 100 | 50.1 | – | COc1ccc(CC(=O)NC(NC(=S)Nc2ccccc2C)C(Cl)(Cl)Cl)cc1OC (centres undefined) |
| 158 | 25.1 | – | COc1ccccc1NC(=NC(NC(=O)Cc1ccc(OC)c(OC)c1)C(C)(C)C)NC#N (centres undefined) |
| 50.1 | 20 | – | COc1cc(OC)cc(C(=O)NC(NC(=NC#N)Nc2cccnc2OC)C(C)(Cl)Cl)c1 (centres undefined) |
| 63.1 | 20 | – | Cc1ccccc1N/C(=N\C#N)NC(NC(=O)Cc1ccc(Cl)cc1)C(C)(C)C (centres undefined) |
| 126 | 12.6 | 90 | COc1ccc(CC(=O)NC(NC(=NC#N)Nc2ccccc2C)C(C)(C)C)cc1OC (stereo in doubt; 13) |
